From ChEMBL document CHEMBL4689842, “EUbOPEN Chemogenomics Library wave 1” (2021)

System: U2OS
Assay: Multiplex assay against U2OS
Format: toxicity, cell-based
Details: human
In short: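 Hoechst33342, BioTracker Green Microtubule Cytoskeleton Dye, MitoTracker Red and Annexin V Alexa Fluor 680 were added to live cells at seeding, and imaging on a CQ1 microscope at 37°C and 5% CO2 followed compound addition. Gating by CellPathfinder machine learning separated cells into Hoechst high-intensity objects or normal cells, then normal cells into healthy, pyknosed or fragmented nuclei, then pyknosed cells into mitotic or apoptotic. Per cents of healthy-nucleus cells are reported for the tubulin, mitochondrial-mass and membrane-permeability phenotypes.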

[1] = 12 h, 1 µM, compound concentration 1 uM, replicate 1
[2] = 12 h, 1 µM, compound concentration 1 uM, replicate 2
[3] = 12 h, 10 µM, compound concentration 10 uM, replicate 1
[4] = 12 h, 10 µM, compound concentration 10 uM, replicate 2
[5] = 24 h, 1 µM, compound concentration 1 uM, replicate 1
[6] = 24 h, 1 µM, compound concentration 1 uM, replicate 2
[7] = 24 h, 10 µM, compound concentration 10 uM, replicate 1
[8] = 24 h, 10 µM, compound concentration 10 uM, replicate 2

## CC[C@H](Nc1ncnc2[nH]cnc12)c1nc2cccc(F)c2c(=O)n1-c1ccccc1 [IDELALISIB]
[1]
  Population Apoptotic (%): 46%
  Population Fragmented Nuclei (%): 1%
  Population Healthy Nuclei (%): 88%
  Population Hoechst High Intensity Objects (%): 3%
  Population Membrane Permeable-Phenotype (%): 47%
  Population Mitochondria Different-Phenotype (%): 10%
  Population Mitotic Cells (%): 53%
  Population Normal (%): 96%
  Population Pyknosed Nuclei (%): 9%
  Population Tubulin-Different-Phenotype (%): 34%
  Total Cell Count: 162
[2]
  Population Apoptotic (%): 14%
  Population Fragmented Nuclei (%): 10%
  Population Healthy Nuclei (%): 84%
  Population Hoechst High Intensity Objects (%): 9%
  Population Membrane Permeable-Phenotype (%): 45%
  Population Mitochondria Different-Phenotype (%): 8%
  Population Mitotic Cells (%): 85%
  Population Normal (%): 90%
  Population Pyknosed Nuclei (%): 5%
  Population Tubulin-Different-Phenotype (%): 27%
  Total Cell Count: 132
[3]
  Population Apoptotic (%): 0%
  Population Fragmented Nuclei (%): 5%
  Population Healthy Nuclei (%): 86%
  Population Hoechst High Intensity Objects (%): 11%
  Population Membrane Permeable-Phenotype (%): 4%
  Population Mitochondria Different-Phenotype (%): 18%
  Population Mitotic Cells (%): 100%
  Population Normal (%): 88%
  Population Pyknosed Nuclei (%): 7%
  Population Tubulin-Different-Phenotype (%): 90%
  Total Cell Count: 180
[4]
  Population Fragmented Nuclei (%): 8%
  Population Healthy Nuclei (%): 88%
  Population Hoechst High Intensity Objects (%): 16%
  Population Mitochondria Different-Phenotype (%): 28%
  Population Normal (%): 83%
  Population Pyknosed Nuclei (%): 2%
  Population Tubulin-Different-Phenotype (%): 15%
  Total Cell Count: 130
[5]
  Population Apoptotic (%): 45%
  Population Fragmented Nuclei (%): 3%
  Population Healthy Nuclei (%): 85%
  Population Hoechst High Intensity Objects (%): 3%
  Population Membrane Permeable-Phenotype (%): 28%
  Population Mitochondria Different-Phenotype (%): 9%
  Population Mitotic Cells (%): 54%
  Population Normal (%): 96%
  Population Pyknosed Nuclei (%): 10%
  Population Tubulin-Different-Phenotype (%): 17%
  Total Cell Count: 210
[6]
  Population Apoptotic (%): 42%
  Population Fragmented Nuclei (%): 9%
  Population Healthy Nuclei (%): 77%
  Population Hoechst High Intensity Objects (%): 5%
  Population Membrane Permeable-Phenotype (%): 32%
  Population Mitochondria Different-Phenotype (%): 15%
  Population Mitotic Cells (%): 57%
  Population Normal (%): 94%
  Population Pyknosed Nuclei (%): 13%
  Population Tubulin-Different-Phenotype (%): 15%
  Total Cell Count: 148
[7]
  Population Apoptotic (%): 33%
  Population Fragmented Nuclei (%): 3%
  Population Healthy Nuclei (%): 93%
  Population Hoechst High Intensity Objects (%): 11%
  Population Membrane Permeable-Phenotype (%): 2%
  Population Mitochondria Different-Phenotype (%): 19%
  Population Mitotic Cells (%): 66%
  Population Normal (%): 88%
  Population Pyknosed Nuclei (%): 2%
  Population Tubulin-Different-Phenotype (%): 94%
  Total Cell Count: 244
[8]
  Population Apoptotic (%): 40%
  Population Fragmented Nuclei (%): 9%
  Population Healthy Nuclei (%): 82%
  Population Hoechst High Intensity Objects (%): 8%
  Population Membrane Permeable-Phenotype (%): 8%
  Population Mitochondria Different-Phenotype (%): 30%
  Population Mitotic Cells (%): 60%
  Population Normal (%): 91%
  Population Pyknosed Nuclei (%): 7%
  Population Tubulin-Different-Phenotype (%): 21%
  Total Cell Count: 146
